{"data": "Published values from different studies", "gyrA": "DNA gyrase subunit A (gyrA, Escherichia coli K-12, UniProt P0AES4)", "gag-pol reverse transcriptase": "Gag-Pol polyprotein, reverse transcriptase (gag-pol, Human immunodeficiency virus 1, UniProt P03366)", "SLK": "STE20-like serine/threonine-protein kinase (SLK, Homo sapiens, UniProt Q9H2G2)", "PRMT6": "Protein arginine N-methyltransferase 6 (PRMT6, Homo sapiens, UniProt Q96LA8)", "PDE2A": "cGMP-dependent 3',5'-cyclic phosphodiesterase (PDE2A, Homo sapiens, UniProt O00408)", "note": "Lines come from different studies, so protocols differ."}
{"SMILES": "CC(C)Oc1c(NC(=O)c2ccc(NC(=O)[C@H](CC(N)=O)NC(=O)c3ccc(NC(=O)CCc4ccc(C#N)cc4)cc3)cc2)ccc(C(=O)Nc2ccc(C(=O)O)cc2)c1O", "target": "gyrA", "assay": "enzyme activity, inhibitor", "IC50 [nM]": 1000}
{"SMILES": "Cc1cc(C)cc(S(=O)(=O)c2c(C(=O)NCCCCCNS(=O)(=O)c3ccc(F)cc3)[nH]c3ccc(Cl)cc23)c1", "target": "gag-pol reverse transcriptase", "assay": "enzyme activity, inhibitor, ELISA", "IC50 [nM]": 150}
{"SMILES": "N#Cc1ccc(Nc2nc(N)cc(Oc3ccc(-c4ccccc4)cc3F)n2)cc1", "target": "gag-pol reverse transcriptase", "assay": "enzyme activity, inhibitor", "IC50 [nM]": 160}
{"SMILES": "CCN1CCN(Cc2ccc(C(=O)Nc3ccc(C)c(Oc4ccc5c(c4)CC(=O)N5)c3)cc2C(F)(F)F)CC1", "target": "Tyrosine-protein kinase ABL1 (ABL1, Homo sapiens, UniProt P00519)", "assay": "enzyme activity, inhibitor", "IC50 [nM]": 1810}
{"SMILES": "Cc1cc(C)cc(S(=O)(=O)c2c(C(=O)NCCCCCNS(=O)(=O)c3ccc(Br)cc3)[nH]c3ccc(Cl)cc23)c1", "target": "gag-pol reverse transcriptase", "assay": "enzyme activity, inhibitor, ELISA", "IC50 [nM]": 130}
{"SMILES": "Cc1cnc(-c2ccc(-c3ccc(NC(=O)Nc4c(F)cc(F)cc4F)cc3F)c3c2C(=O)NC3)[nH]1", "target": "SLK", "assay": "enzyme activity, inhibitor", "IC50 [nM]": 14.3}
{"SMILES": "N#Cc1ccc(Nc2nc(N)cc(Oc3ccc(-c4ccc(C#N)cc4)cc3C#N)n2)cc1", "target": "gag-pol reverse transcriptase", "assay": "enzyme activity, inhibitor", "IC50 [nM]": 30}
{"SMILES": "O=C1N=C(Nc2ccccc2)S/C1=C\\c1ccccc1OCc1cn(Cc2ccccc2Br)nn1", "target": "Aldo-keto reductase family 1 member A1 (AKR1A1, Homo sapiens, UniProt P14550)", "assay": "enzyme activity, inhibitor, absorbance", "conditions": "pH 6.2", "IC50 [nM]": 62000}
{"SMILES": "CC(C)Oc1c(NC(=O)c2ccc(NC(=O)[C@H](CC(N)=O)NC(=O)c3ccc(NC(=O)c4ccc(N)cc4)cc3)cc2)ccc(C(=O)Nc2ccc(C(=O)O)cc2)c1O", "target": "gyrA", "assay": "enzyme activity, inhibitor", "IC50 [nM]": 26800}
{"SMILES": "N#Cc1ccc(Nc2nc(N)cc(Oc3ccc(-c4ccc(C#N)cc4)cc3C(F)(F)F)n2)cc1", "target": "gag-pol reverse transcriptase", "assay": "enzyme activity, inhibitor", "IC50 [nM]": 70}
{"SMILES": "Cc1nccc2c1c(=O)n(C)c1cc(OC[C@@H](N)CC(C)C)c(C#N)cc21", "target": "Alpha-2A adrenergic receptor (ADRA2A, Homo sapiens, UniProt P08913)", "assay": "cell-free assay", "IC50 [nM]": "> 30000"}
{"SMILES": "Cc1cc(C)cc(S(=O)(=O)c2c(C(=O)NCCCCNS(=O)(=O)c3ccccc3)[nH]c3ccc(Cl)cc23)c1", "target": "gag-pol reverse transcriptase", "assay": "enzyme activity, inhibitor, ELISA", "IC50 [nM]": 130}
{"SMILES": "N#Cc1ccc(Nc2nc(N)cc(Oc3ccc(-c4ccccc4F)cc3F)n2)cc1", "target": "gag-pol reverse transcriptase", "assay": "enzyme activity, inhibitor", "IC50 [nM]": 50}
{"SMILES": "CC(C)Oc1c(NC(=O)c2ccc(NC(=O)[C@H](CC(N)=O)NC(=O)c3ccc(C#Cc4ccc(C#N)cc4)cc3)cc2)ccc(C(=O)Nc2ccc(C(=O)O)cc2)c1O", "target": "gyrA", "assay": "enzyme activity, inhibitor", "IC50 [nM]": 500}
{"SMILES": "C(/C=C/c1sc2c3ccccc3ccc2[n+]1CCCc1ccccc1)=C1/Sc2c(ccc3ccccc23)N1CCCc1ccccc1", "target": "PRMT6", "assay": "enzyme activity, inhibitor, radiometric", "IC50 [nM]": 1500}
{"SMILES": "Cc1cc(C)cc(S(=O)(=O)c2c(C(=O)NCCCNS(=O)(=O)c3ccc(Br)cc3)[nH]c3ccc(Cl)cc23)c1", "target": "gag-pol reverse transcriptase", "assay": "enzyme activity, inhibitor, ELISA", "IC50 [nM]": 160}
{"SMILES": "COc1ccc2c(Oc3ccc4c(C(=O)Nc5ccccc5N)cccc4c3)ccnc2c1", "target": "Insulin-like growth factor 1 receptor (IGF1R, Homo sapiens, UniProt P08069)", "assay": "enzyme activity, inhibitor", "IC50 [nM]": "> 500"}
{"SMILES": "CCOC(=O)N1CCC(CN(Cc2ccc(Cl)cc2)Cc2ccc([N+](=O)[O-])s2)C1 (centres unmarked)", "target": "Oxysterols receptor LXR-alpha (NR1H3, Homo sapiens, UniProt Q13133)", "assay": "ligand displacement, radioligand", "IC50 [nM]": 13000}
{"SMILES": "N#Cc1ccc(Nc2nc(N)cc(Oc3ccc(-c4ccccc4F)cc3)n2)cc1", "target": "gag-pol reverse transcriptase", "assay": "enzyme activity, inhibitor", "IC50 [nM]": 260}
{"SMILES": "CC(C)c1cccc2c(-c3ccccc3)cc(-c3ccc(-c4ccc(C(=O)O)cc4)[nH]3)nc12", "target": "Retinoic acid receptor alpha (RARA, Homo sapiens, UniProt P10276)", "assay": "reporter gene, antagonist", "IC50 [nM]": 15}
{"SMILES": "COc1ccc(C2=NN(C3CCCCCC3)C(=O)[C@@H]3CC=CC[C@H]23)cc1-c1ccc(C(N)=O)cc1 (relative stereo)", "target": "PDE2A", "assay": "enzyme activity, inhibitor", "IC50 [nM]": 3980}
{"SMILES": "CS(=O)(=O)/C(C#N)=C/c1cccn1S(=O)(=O)c1c(F)c(F)c(F)c(F)c1F", "target": "Protein phosphatase methylesterase 1 (Homo sapiens, UniProt Q9Y570)", "assay": "enzyme activity, inhibitor", "IC50 [nM]": "> 20000"}
{"SMILES": "CCn1ncc2c1-c1cnc(N)c(c1)O[C@H](C)c1cc(F)ccc1-c1nn(C)nc1C2", "target": "SLK", "assay": "enzyme activity, inhibitor, radiometric", "IC50 [nM]": 336}
{"SMILES": "C[C@H]1Oc2cc(cnc2N)-c2c(nn(C)c2C#N)CN(C)C(=O)c2ccc(F)cc21", "target": "Protein-tyrosine kinase 2-beta (PTK2B, Homo sapiens, UniProt Q14289)", "assay": "enzyme activity, inhibitor, radiometric", "IC50 [nM]": 5.9}
{"SMILES": "N#Cc1ccc(Nc2nc(N)cc(Oc3ccc(-c4ccc(C#N)cc4)c(C#N)c3)n2)cc1", "target": "gag-pol reverse transcriptase", "assay": "enzyme activity, inhibitor", "IC50 [nM]": 90}
{"SMILES": "COc1ccc(-c2oc3ncnc(NCc4ccccc4)c3c2-c2ccc(OC)cc2)cc1", "target": "Receptor tyrosine-protein kinase erbB-2 (ERBB2, Homo sapiens, UniProt P04626)", "assay": "enzyme activity, inhibitor, radiometric", "IC50 [nM]": 4600}
{"SMILES": "Cc1cc(C(=O)Nc2ccc(C(=O)N[C@@H](CC(N)=O)C(=O)Nc3ccc(C(=O)Nc4ccc(C(=O)Nc5ccc(C(=O)O)cc5)c(O)c4OC(C)C)cc3)cc2)ccc1C#N", "target": "gyrA", "assay": "enzyme activity, inhibitor", "IC50 [nM]": 1600}
{"SMILES": "Cc1cc(C)cc(S(=O)(=O)c2c(C(=O)NCCNS(=O)(=O)c3cccc(F)c3)[nH]c3ccc(Cl)cc23)c1", "target": "gag-pol reverse transcriptase", "assay": "enzyme activity, inhibitor, ELISA", "IC50 [nM]": 83}
{"SMILES": "CC(C)Oc1c(NC(=O)c2ccc(NC(=O)[C@H](CC(N)=O)NC(=O)c3ccc(NC(=O)C(C)Sc4ccc(C#N)cc4)cc3)cc2)ccc(C(=O)Nc2ccc(C(=O)O)cc2)c1O (some centres unmarked)", "target": "gyrA", "assay": "enzyme activity, inhibitor", "IC50 [nM]": 800}
{"SMILES": "CCCS(=O)(=O)Nc1ccc(F)c(C(=O)c2c[nH]c3ncc(Br)cc23)c1F", "target": "Dual specificity mitogen-activated protein kinase kinase 6 (MAP2K6, Homo sapiens, UniProt P52564)", "assay": "enzyme activity, inhibitor, ADP detection", "IC50 [nM]": 2500}
{"SMILES": "N#Cc1ccc(Nc2nc(N)cc(Oc3c(F)cc(-c4ccccc4F)cc3F)n2)cc1", "target": "gag-pol reverse transcriptase", "assay": "enzyme activity, inhibitor", "IC50 [nM]": 40}
{"SMILES": "CC(C)Oc1c(NC(=O)c2ccc(NC(=O)[C@H](CC(N)=O)NC(=O)c3ccc(NC(=O)c4ccc(C#N)cc4)cc3)cc2)ccc(C(=O)Nc2ccncc2)c1O", "target": "gyrA", "assay": "enzyme activity, inhibitor", "IC50 [nM]": 900}
{"SMILES": "Cc1cc(C)cc(S(=O)(=O)c2c(C(=O)NCCCCNS(=O)(=O)c3ccc([N+](=O)[O-])cc3)[nH]c3ccc(Cl)cc23)c1", "target": "gag-pol reverse transcriptase", "assay": "enzyme activity, inhibitor, ELISA", "IC50 [nM]": 150}
{"SMILES": "COc1cc(/C=C2\\SC(=O)NC2=O)cc(F)c1OCCNc1nc2c(cnn2C2CCCC2)c(=O)[nH]1", "target": "PDE2A", "assay": "enzyme activity, inhibitor", "IC50 [nM]": 167}
{"SMILES": "N#Cc1ccc(Nc2nc(N)cc(Oc3ccc(-c4ccc(C#N)cc4)c(F)c3)n2)cc1", "target": "gag-pol reverse transcriptase", "assay": "enzyme activity, inhibitor", "IC50 [nM]": 50}
{"SMILES": "COc1c(C(=O)Nc2ccc(C(=O)O)cc2)ccc2nc(-c3cc(NC(=O)C(CC(N)=O)NC(=O)c4ccc(NC(=O)c5ccc(C#N)cc5)cc4)cn3C)[nH]c12 (centres unmarked)", "target": "gyrA", "assay": "enzyme activity, inhibitor", "IC50 [nM]": 10900}
{"SMILES": "COc1ccc(S(=O)(=O)NCCCCNC(=O)c2[nH]c3ccc(Cl)cc3c2S(=O)(=O)c2cc(C)cc(C)c2)cc1", "target": "gag-pol reverse transcriptase", "assay": "enzyme activity, inhibitor, ELISA", "IC50 [nM]": 130}
{"SMILES": "CCCCN1/C(=C/C=C(Br)/C=C/C2=[N+](CCCC)c3ccc(Br)cc3C2(C)C)C(C)(C)c2cc(Br)ccc21", "target": "PRMT6", "assay": "enzyme activity, inhibitor, radiometric", "IC50 [nM]": 2430}
{"SMILES": "Cc1cc(C)cc(S(=O)(=O)c2c(C(=O)NCCCNS(=O)(=O)c3ccc(F)cc3)[nH]c3ccc(Cl)cc23)c1", "target": "gag-pol reverse transcriptase", "assay": "enzyme activity, inhibitor, ELISA", "IC50 [nM]": 100}
{"SMILES": "CC(C)Oc1c(NC(=O)c2ccc(NC(=O)[C@H](CC(N)=O)NC(=O)c3ccc(NC(=O)c4ccc(C#N)c(F)c4)cc3)cc2)ccc(C(=O)Nc2ccc(C(=O)O)cc2)c1O", "target": "gyrA", "assay": "enzyme activity, inhibitor", "IC50 [nM]": 400}
{"SMILES": "N=C(N)NC(=O)c1nc(Cl)c(N)nc1N", "target": "delm-1 (Caenorhabditis elegans, UniProt O45402)", "assay": "ion current, two-electrode voltage clamp", "conditions": "oocytes", "IC50 [nM]": 120000}
